# Compound activity from PubChem BioAssay.
# M5 PAM – human M5 muscarinic receptor positive allosteric modulators, primary screen, CHO-K1 cells, Fluo-8 calcium fluorescence; Muscarinic acetylcholine receptor M5 (Homo sapiens), P08912; AID 624038, 2012; actives 0.3% (n = 360,000); activation, % at 3 µM; CHO-K1 hM5, ACh EC20 PAM; 0% = ACh EC20, 100% = ACh EC100;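 active = activation above the run cutoff, the mean activation of all test compounds plus 3 SD, cut at about 18% in these data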
#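 System: CHO-K1 hM5 cells. Reagent: acetylcholine, EC20 level. Compound dosing: single dose, 3 µM nominal final test concentration. Timing: Post-acetylcholine fluorescence recording 140 s. Detection: Fluo-8 calcium fluorescence. Read-out: % activation, ACh-normalized. Benchmarks: ACh EC20 and EC100 wells. Repeats: singlicate, one well per test compound.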
# CHRM4 antagonist – human M4 muscarinic receptor antagonists, primary screen, CHO cells, Fluo-8 calcium fluorescence. CHO-hM4 cells, ACh EC80. inhibition, % at 3 µM. Muscarinic acetylcholine receptor M4 (Homo sapiens), P08173. actives 0.73% (n = 360,000);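 active = inhibition above its plate's cutoff, the mean inhibition of sample wells plus 3 SD, cut at about 27% in these data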;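 also: 0% = acetylcholine EC80 with DMSO and 100% = DMSO without agonist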
# Target sequence (P08173 whole entry, looked up): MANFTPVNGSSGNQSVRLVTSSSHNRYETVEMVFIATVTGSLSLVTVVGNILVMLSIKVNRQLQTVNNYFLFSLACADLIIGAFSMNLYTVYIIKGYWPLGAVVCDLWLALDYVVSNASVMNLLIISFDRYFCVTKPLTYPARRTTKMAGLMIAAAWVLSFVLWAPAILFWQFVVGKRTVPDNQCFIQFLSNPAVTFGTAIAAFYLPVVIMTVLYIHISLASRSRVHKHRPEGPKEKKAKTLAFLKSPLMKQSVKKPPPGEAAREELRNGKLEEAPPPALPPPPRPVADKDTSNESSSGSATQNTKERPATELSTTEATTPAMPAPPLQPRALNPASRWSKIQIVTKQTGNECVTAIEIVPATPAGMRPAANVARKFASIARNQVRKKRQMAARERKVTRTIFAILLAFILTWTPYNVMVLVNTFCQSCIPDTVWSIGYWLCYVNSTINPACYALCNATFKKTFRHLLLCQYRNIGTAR
# M5 antag – human M5 muscarinic receptor antagonists, primary screen, CHO cells, Fluo-8 calcium fluorescence; Muscarinic acetylcholine receptor M5 (Homo sapiens), P08912; CHO-hM5 cells, ACh EC80; inhibition, % at 3 µM; actives 0.59% (n = 360,000); AID 624040, 2012;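 active = inhibition above a per-plate cutoff, the mean of that plate's test compounds plus 3 SD, cut at about 27% in these data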;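 also: 0% = acetylcholine EC80 with DMSO and 100% = DMSO without agonist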
# CHRM4 PAM – human M4 muscarinic receptor positive allosteric modulators, primary screen, CHO-K1 cells, Fluo-8 calcium fluorescence; Muscarinic acetylcholine receptor M4 (Homo sapiens), P08173; CHO-K1 hM4/Gqi5, ACh EC20; 0% = ACh EC20, 100% = maximal ACh; activation, % at 3 µM; actives 0.4% (n = 360,000);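 active = activation above its plate's cutoff, the mean activation of sample wells plus 3 SD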
# M5 ag – human M5 muscarinic receptor agonists, primary screen, CHO-K1 cells, Fluo-8 calcium fluorescence; CHO-K1 hM5 cells; 0% DMSO wells, 100% maximal acetylcholine response; activation, % at 3 µM; AID 624037, 2012; actives 0.19% (n = 360,000); Muscarinic acetylcholine receptor M5 (Homo sapiens), P08912;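 active = activation above the run's mean over test compounds plus 3 SD, cut at about 23% in these data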;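 also: signal is peak over basal fluorescence ratio across the kinetic read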
# CHRM4 agonist – human M4 muscarinic receptor agonists, primary screen, CHO-K1 cells, Fluo-8 calcium fluorescence. activation, % at 3 µM. actives 0.14% (n = 360,000). CHO-K1 hM4/Gqi5; vehicle 0%, full acetylcholine response 100%. Muscarinic acetylcholine receptor M4 (Homo sapiens), P08173;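 active = activation above the run mean over all test wells plus 3 SD, cut at about 32% in these data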;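 also: peak over basal fluorescence ratio per well then scaled between controls; 0% = DMSO wells and 100% = acetylcholine at EC100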
# Numbers without * were called inactive. Hits are enriched below; roughly 1.9% of the tested compounds scored in any of these assays.
SMILES,M5 PAM,CHRM4 antagonist,M5 antag,CHRM4 PAM,M5 ag,CHRM4 agonist
COc1cccc(-c2cnc(C(O)c3ccc(C)cc3C)[nH]2)c1 (stereo unspecified),-4.8,-20.9,-0.2,6.5,2.8,3.3
CCc1ccc(OCC(=O)Nc2ccncc2)cc1,-16.2,3.6,14.5,-8.7,5.4,8.2
CC1CCCN(C(=O)NC2CC(=O)N(c3ccc4c(c3)OCCO4)C2)C1 (stereo unspecified),-0.9,-1.4,5.3,1.0,3.1,0.2
CCN(CC)C1=CC2=CC(=C(C#N)C#N)CCC2CC1 (stereo unspecified),-23.1,42.0*,61.1*,-20.9,383.9*,209.6*
O=C(Nc1ccc(F)c(Cl)c1)C1CCCN(C2=NS(=O)(=O)c3ccccc32)C1 (stereo unspecified),13.2,-10.2,-9.9,24.0*,0.4,1.6
COc1cc(/C=C2\SC(=Nc3ccc(Cl)c(C(=O)O)c3)NC2=O)c(Br)c(Br)c1O,-33.7,16.1,42.6*,-18.7,190.3*,50.9*
COc1cccc(CNS(=O)(=O)c2c(C)[nH]c(C)c2C(=O)N2CCCC2)c1,0.8,-18.0,-7.0,1.6,-4.0,-0.8
CCOC(=O)c1[nH]c(=S)n(-c2ccccc2)c1C(=O)OCC,7.4,-7.5,6.4,10.1,3.5,0.7
O=C(O)c1ccc(CNCc2ccccc2Cl)cc1,6.7,-9.8,-7.4,20.7,-2.5,0.2
CCN(CC)CCNC(C(=O)Nc1cccc(C(C)=O)c1)c1ccccc1 (stereo unspecified),-21.3,53.8*,19.0,-19.3,-10.0,0.6
COc1cccc(N2CCN(C(=S)Nc3cc(C)cc(C)c3)CC2)c1,3.1,-6.9,-7.5,15.5,0.8,1.6
N#C/C(=C\c1ccccn1)c1nc2ccccc2s1,-20.4,17.5,17.4,-10.1,43.7*,19.6
C/C(=N\NC(=O)c1cc2c(s1)CCC(C)C2)c1ccc[nH]1 (stereo unspecified),5.6,0.9,2.0,2.0,1.9,41.3*
Cc1cc(NC(=O)CSc2nc3c([nH]c4ccccc43)c(=O)n2-c2ccccc2F)no1,-7.5,7.3,16.1,-5.8,-0.1,2.3
CCOC(=O)c1sc(NC(=O)Nc2ccccc2Cl)cc1C,-21.6,-20.0,20.9,-6.0,2.7,10.2
O=C(CN1C(=O)c2ccccc2C1=O)Nc1cccc(S(=O)(=O)Nc2ccccc2Cl)c1,1.9,-2.0,-1.7,25.2*,2.4,3.6
O=[N+]([O-])c1c(Nc2ccccc2O)cc(Cl)c2nonc12,8.4,32.9*,21.2,-2.6,-10.7,-1.5
CCN(CC)S(=O)(=O)c1ccc(C(=O)NCC(c2cccs2)N2CCOCC2)cc1 (stereo unspecified),4.2,39.0*,-4.0,-15.5,1.3,-0.6
COc1cccc(-c2sc3ccccc3c2-c2ccc(OCCN(C)C)cc2)c1,-14.6,47.4*,22.3,1.6,-7.2,9.4
CCN(CC)C(=O)N1c2ccccc2C=Cc2ccccc21,-8.8,3.8,-1.4,-7.5,-8.0,-2.7
COc1ccccc1C(=O)NCCC(=O)N1CCN(c2ccccc2O)CC1,0.8,3.7,10.1,3.0,-2.8,-0.6
O=C(Nc1ccccc1)C1CCCN(C(=O)c2ccc(F)cc2)C1 (stereo unspecified),1.7,-3.7,0.9,22.1*,0.6,2.2
CC1CC(C)(C)OC(C[N+]2(C)CCCCC2)O1 (stereo unspecified),-32.6,36.5*,31.4*,-46.1,-19.9,-0.1
COc1ccccc1NC(=O)CSc1nnc(COc2ccc(Cl)cc2)o1,3.0,-4.7,6.2,-4.4,1.0,3.3
CC1=Nn2c(nnc2-c2cc(-c3ccccc3)n[nH]2)SC1,3.4,-14.2,-5.3,11.4,-4.0,1.2
SMILES,M5 PAM,CHRM4 antagonist,M5 antag,CHRM4 PAM,M5 ag,CHRM4 agonist
CCc1ccc(OCc2nnc(SCc3ccc(C(=O)O)cc3)o2)cc1,-3.4,-8.4,-2.0,27.1*,-1.3,3.5
Nc1nc(Cl)cc(N2CCC(c3cc(-c4ccc(Cl)cc4)n[nH]3)CC2)n1,-25.1,35.6*,39.2*,-7.3,13.9,25.9
CCOC(=O)c1ccc(N(C(=O)c2cnccn2)C(C(=O)NC2CCCCC2)c2cn(C)nc2C)cc1 (stereo unspecified),3.1,12.5,-1.2,-2.7,-0.8,0.1
Cc1sc2ncn(CC(=O)N3CCOCC3)c(=O)c2c1-c1ccccc1,25.1*,-8.7,17.5,16.1,7.7,0.6
Cc1c(C(c2cc3c(cc2Br)OCO3)c2c(C)n(C)n(-c3ccccc3)c2=O)c(=O)n(-c2ccccc2)n1C,0.0,43.5*,-4.7,-28.5,-3.2,-0.5
CCCCn1c(N)c(N(CCC(C)C)C(=O)CSc2nc3ccccc3n2C)c(=O)[nH]c1=O,21.2*,0.7,-4.6,6.4,-3.1,1.5
COc1ccc(C(=O)/C=C2\C(=O)Nc3ccc(Br)cc32)cc1,5.0,26.6*,11.6,-8.7,13.6,5.4
C/C=C(/C)C(=O)OC1CC(C)(C)C[C@H]2C3=CC[C@@H]4[C@@]5(C)CCC(O[C@@H]6O[C@@H](C(=O)O)[C@@H](O)C(O[C@@H]7OC[C@H](O)[C@@H](O)[C@@H]7O[C@@H]7OC(CO)C(O)[C@@H](O)[C@@H]7O)C6O[C@@H]6OC(CO)C(O)C(O)C6O)[C@@](C)(CO)[C@@H]5CC[C@]4(C)[C@]3(C)CC(O)[C@@]12CO (stereo partly specified),-5.6,25.9,10.0,20.1,-3.4,74.8*
CCN(CC)C(=O)C(=O)Nc1ccc(OC)c(Cl)c1,4.7,-5.1,6.9,7.5,-0.3,0.9
COc1cc(C(=S)N2CCOCC2)cc(OC)c1OC(=O)c1ccccc1Cl,-3.5,-13.9,3.6,3.7,-2.4,2.5
O=C1CSC(=S)N1Nc1ccccc1,-9.5,7.1,12.7,-1.6,25.9*,6.5
CCOC(=O)C1(CC2CCCCO2)CCN(C(=O)Nc2ccc(C(=O)OC)cc2)CC1 (stereo unspecified),-13.1,2.5,6.7,-22.9,7.6,14.7
COc1cc(C2NC(=O)NC(C)=C2[N+](=O)[O-])cc(OC)c1OC (stereo unspecified),5.1,1.8,10.1,-2.9,7.4,0.3
CCCCNc1c(-c2ccc(-c3ccc(OC)cc3)c(OC)c2)nc2ccccn12,-29.5,36.1*,19.3,-16.3,-5.3,11.9
